Reference: ChEMBL document CHEMBL1154601, “A new series of amodiaquine analogues modified in the basic side chain with in vitro antileishmanial and antiplasmodial activity” (Eur J Med Chem, 2009)

Experiments:
Plasmodium falciparum [1] = experiment: Antimalarial activity against chloroquine-resistant Plasmodium falciparum K1 assessed as inhibition of parasite growth after 48 hrs by [3H]hypoxanthine reuptake assay; type: functional, organism-based
Summary of the method: (§1)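 Synchronised ring-stage cultures at 1% parasitemia, 5% hematocrit, in RPMI 1640 at 37°C, 5% CO2; top final test concentration 30 µg/mL. After 24 h, (3H)-hypoxanthine (0.2 µCi/well) was added, followed by a further 48 h incubation. Plates were freeze/thawed and harvested, and uptake was counted by scintillation. IC50 came from sigmoidal regression as the mean of at least three determinations.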

KB = experiment: Cytotoxicity against human KB cells after 72 hrs by Alamar blue assay; type: cell-based
Summary of the method: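 Monolayers grown in RPMI 1640 + 10% heat-inactivated FCS at 37°C, 5% CO2. After 72 h compound exposure, Alamar Blue added and incubated a further 2-4 h. Fluorescence read at 530/580 nm, cut-off 550 nm. Podophyllotoxin served as positive control. IC50 is the concentration killing 50% of cells.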

Plasmodium falciparum [2] = experiment: Antimalarial activity against chloroquine-susceptible Plasmodium falciparum 3D7 assessed as inhibition of parasite growth after 48 hrs by [3H]hypoxanthine reuptake assay; type: functional, organism-based; summary of the method: as §1
Leishmania donovani = experiment: Antileishmanial activity against Leishmania donovani MHOM/ET/ 67/HU3 amastigote infected in CD1 mouse peritoneal exudate macrophages assessed as parasite growth inhibition after 5 days by Giemsa staining; type: functional, organism-based; conditions: MHOM/ET/ 67/HU3, 120 h
Summary of the method: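 Macrophages from starch-induced peritoneal exudate, harvested after 24 h, held 24 h in RPMI 1640 + 10% HIFCS at 37°C, 5% CO2. Infected with hamster-spleen-derived amastigotes at 5 parasites:1 macrophage, then 24 h later drug applied for 5 days, overlay renewed day 3. Top concentration 30 µg/mL, quadruplicates. Methanol fixation, microscopic scoring. IC50 by sigmoidal regression, mean of at least three determinations.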

Structure (SMILES) | IC50 (Plasmodium falciparum [1]) [nM] | IC50 (KB) [nM] | IC50 (Plasmodium falciparum [2]) [nM] | IC50 (Leishmania donovani) [nM]
Oc1ccc(Nc2ccnc3cc(Cl)ccc23)cc1CN1CCN(c2ccccc2)CC1 | 1.8 | 8630 | 3.52 | 9680
Oc1ccc(Nc2ccnc3cc(Cl)ccc23)cc1CN1CCN(c2ccccn2)CC1 | 1.4 | 16100 | 0.323 | 6710
CCOC(=O)N1CCN(Cc2cc(Nc3ccnc4cc(Cl)ccc34)ccc2O)CC1 | 7.04 | 11400 | 5.28 | 14900
Oc1ccc(Nc2ccnc3cc(Cl)ccc23)cc1CN1CCN(c2nc3ccccc3o2)CC1 | 387 | 8020 | 1.68 | 14600
Oc1ccc(Nc2ccnc3cc(Cl)ccc23)cc1CN1CCN(c2nc3ccccc3[nH]2)CC1 | 1.54 | 2440 | 3.08 | 1870
Oc1ccc(Nc2ccnc3cc(Cl)ccc23)cc1CN1CCN(c2ncccn2)CC1 | – | 8030 | – | 7210
CCN(CC)Cc1cc(Nc2ccnc3cc(Cl)ccc23)ccc1O | 8.61 | 90000 | 2.15 | 1400
CCN(CCNC(=O)OC(C)(C)C)Cc1cc(Nc2ccnc3cc(Cl)ccc23)ccc1O | 2.12 | 8810 | 2.12 | 8770
CCN(CCNC(=N)Nc1ccccc1)Cc1cc(Nc2ccnc3cc(Cl)ccc23)ccc1O | 12100 | 9030 | 126 | 11700
Oc1ccc(Nc2ccnc3cc(Cl)ccc23)cc1CN1CCN(c2cccs2)CC1 | – | 50400 | 2.22 | 9140
Oc1ccc(Nc2ccnc3cc(Cl)ccc23)cc1CN1CCN(c2nc3ccccc3s2)CC1 | 1480 | 45200 | 14.6 | 12900
CCN(CCN)Cc1cc(Nc2ccnc3cc(Cl)ccc23)ccc1O | 5.47 | 25600 | 5.47 | 5650
CCN(CCNC(=S)Nc1ccccc1)Cc1cc(Nc2ccnc3cc(Cl)ccc23)ccc1O | 6.5 | 8460 | 1.63 | 2050
Oc1ccc(Nc2ccnc3cc(Cl)ccc23)cc1CN1CCNCC1 | 225 | 11800 | 18.8 | 2290
Oc1ccc(Nc2ccnc3cc(Cl)ccc23)cc1CN1CCN(c2nccs2)CC1 | 0.42 | 5020 | 0.67 | 17700
CCN(CCNC(=N)c1ccccc1)Cc1cc(Nc2ccnc3cc(Cl)ccc23)ccc1O | 290 | 5340 | 48.4 | 7100
CCN(CCN/C(=N/C(=O)c1ccccc1)Oc1ccccc1)Cc1cc(Nc2ccnc3cc(Cl)ccc23)ccc1O | 10.1 | 10200 | 6.73 | 2860
CCN(CCNC(=O)[C@@H](N)[C@@H](C)O)Cc1cc(Nc2ccnc3cc(Cl)ccc23)ccc1O | 14100 | 54400 | 47 | 15300
C[C@H]1[C@H](OC(=O)CCC(=O)O)O[C@@H]2O[C@@]3(C)CC[C@H]4[C@H](C)CC[C@@H]1[C@@]24OO3 [ARTESUNATE] | 2.46 | – | – | –
CCN(CCNC(=O)Nc1ccccc1)Cc1cc(Nc2ccnc3cc(Cl)ccc23)ccc1O | 238 | 5330 | 8.22 | 1830
Oc1ccc(Nc2ccnc3cc(Cl)ccc23)cc1CCl | 557 | 25600 | 695 | > 83500
OCc1cc(Nc2ccnc3cc(Cl)ccc23)ccc1O | 1420 | 198000 | 712 | > 89000
CCN(CCNC(=O)[C@@H](N)CC(C)C)Cc1cc(Nc2ccnc3cc(Cl)ccc23)ccc1O | 14300 | 22300 | 22.6 | 4690
CCN(CCNC(=O)[C@H](C)N)Cc1cc(Nc2ccnc3cc(Cl)ccc23)ccc1O | 14100 | 10400 | 12.2 | 5150
